Columns and labels:
[1] = molecular target: T1, ATP-dependent RNA helicase DDX3X (Homo sapiens, UniProt O00571); assay: Inhibition of full length His-tagged human DDX3X expressed in Escherichia coli assessed as reduction in DDX3X helicase activity using FAM-labeled double stranded RNA as substrate after 40 mins by FRET assay relative to control
Method in brief: (§1)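 Recombinant His-tagged full-length DDX3X expressed in E. coli, Ni-NTA purified. Unwinding of FAM-labelled dsRNA, with capture strand at 100 nM, in Tris-HCl pH 8, 70 mM KCl, 2 mM MgCl2, 2 mM DTT, 2 mM ATP. Started with DDX3X, 37°C, 40 min, fluorescence read every 30 s. Initial slope gives unwinding rate; IC50 by nonlinear regression of triplicates.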

[2] = Metabolic stability in human liver microsomes at 50 uM after 60 mins in presence of NADPH-generating system by LC-UV-MS analysis; format: ADME, Microsome; conditions: read-out: Stability
Method in brief: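 Compound at 50 μM final (DMSO ≤2%) incubated with human liver microsomes (0.2 mg/mL) and NADPH-generating system in 125 mM phosphate buffer pH 7.4, 37 °C, 60 min. Remaining compound measured by LC-ESI-MS in positive ion mode, with UV at 280 nm.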

[3] = Apparent permeability of the compound by PAMPA; format: ADME
Method in brief: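 PAMPA: 0.5 mM donor solution in pH 7.4 phosphate buffer, diluted from 1 mM DMSO stock. Filter coated with 1% phosphatidylcholine in dodecane; acceptor 50% DMSO in buffer. Incubated 5 h at room temperature with shaking. Donor and acceptor quantified by LC-UV at 280 nm and Papp calculated. Three plates on different days.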

[4] = molecular target: T1, ATP-dependent RNA helicase DDX3X; assay: Competitive inhibition of human full length His-tagged DDX3X helicase activity expressed in Escherichia coli using FAM-labeled double stranded RNA as substrate at 0.1 uM after 40 mins by fluorescence assay; method in brief: as §1
[5] = tested on: West Nile virus; assay: Antiviral activity against West Nile virus infected in human HuH7 cells incubated for 4 days by crystal violet staining based plaque reduction assay; format: functional, organism-based; conditions: Huh-7, 96 h
Method in brief: (§2)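 Huh7 cells (2.5 × 10^5 per well, overnight) infected with lineage 2 WNV at MOI 0.1 for 1 h at 37°C, washed, then compound added in 10-fold dilutions (final 100–0.01 μM) with DMSO as virus control. Agarose overlay, 4 days at 37°C, methanol fixation, crystal violet staining. PFU relative to DMSO; IC50 by exponential fit at 50% PFU. Duplicates, repeated at least twice.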

[6] = molecular target: T1, ATP-dependent RNA helicase DDX3X; assay: Competitive inhibition of full length His-tagged human DDX3X expressed in Escherichia coli assessed as reduction in DDX3X helicase activity using 0.1 uM FAM-labeled double stranded RNA as substrate after 40 mins by FRET assay relative to control; method in brief: as §1
[7] = Cytotoxicity against human HuH7 cells after 3 days by MTT assay; format: cell-based, Huh-7; conditions: human, HuH7 cells
Method in brief: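 Huh7 cells (2.5 × 10^4 per well) adhered overnight. Confluent monolayers washed, then treated with compound (final 100–0.01 μM) or DMSO control for 3 days at 37°C. Viability by MTT, absorbance 570 nm, expressed relative to DMSO-treated cells.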

[8] = molecular target: T1, ATP-dependent RNA helicase DDX3X; assay: Competitive inhibition of full length His-tagged human DDX3X expressed in Escherichia coli assessed as reduction in DDX3X helicase activity using 0.024 uM FAM-labeled double stranded RNA as substrate after 40 mins by FRET assay relative to control; method in brief: as §1
[9] = molecular target: T2, ATP-dependent RNA helicase DDX1 (Homo sapiens, UniProt Q92499); assay: Inhibition of human DDX1 helicase activity
T2 sequence (Q92499 whole entry): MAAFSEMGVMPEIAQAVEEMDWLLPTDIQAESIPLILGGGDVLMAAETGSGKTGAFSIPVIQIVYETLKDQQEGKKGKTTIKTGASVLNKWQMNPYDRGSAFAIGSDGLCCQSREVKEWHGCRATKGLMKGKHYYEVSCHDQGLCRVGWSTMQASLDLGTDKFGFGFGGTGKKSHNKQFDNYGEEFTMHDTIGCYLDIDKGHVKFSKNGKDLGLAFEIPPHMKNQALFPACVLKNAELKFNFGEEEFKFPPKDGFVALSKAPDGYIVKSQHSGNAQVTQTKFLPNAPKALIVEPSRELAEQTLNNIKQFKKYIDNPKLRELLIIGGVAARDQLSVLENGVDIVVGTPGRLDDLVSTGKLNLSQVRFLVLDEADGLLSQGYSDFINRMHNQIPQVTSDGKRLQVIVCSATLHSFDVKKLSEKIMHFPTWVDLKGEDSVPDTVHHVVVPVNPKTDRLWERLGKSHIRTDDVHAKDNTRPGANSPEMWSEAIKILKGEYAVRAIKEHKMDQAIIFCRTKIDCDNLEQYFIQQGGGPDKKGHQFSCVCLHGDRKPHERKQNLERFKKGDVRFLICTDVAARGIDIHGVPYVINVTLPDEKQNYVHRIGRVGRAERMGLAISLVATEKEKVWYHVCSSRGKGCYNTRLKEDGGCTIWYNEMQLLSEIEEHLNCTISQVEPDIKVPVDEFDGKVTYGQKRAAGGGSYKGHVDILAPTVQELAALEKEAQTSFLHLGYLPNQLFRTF

[10] = tested on: West Nile virus; assay: Antiviral activity against West Nile virus; format: functional, organism-based; method in brief: as §2

T1 sequence (O00571 2-662 limits assumed): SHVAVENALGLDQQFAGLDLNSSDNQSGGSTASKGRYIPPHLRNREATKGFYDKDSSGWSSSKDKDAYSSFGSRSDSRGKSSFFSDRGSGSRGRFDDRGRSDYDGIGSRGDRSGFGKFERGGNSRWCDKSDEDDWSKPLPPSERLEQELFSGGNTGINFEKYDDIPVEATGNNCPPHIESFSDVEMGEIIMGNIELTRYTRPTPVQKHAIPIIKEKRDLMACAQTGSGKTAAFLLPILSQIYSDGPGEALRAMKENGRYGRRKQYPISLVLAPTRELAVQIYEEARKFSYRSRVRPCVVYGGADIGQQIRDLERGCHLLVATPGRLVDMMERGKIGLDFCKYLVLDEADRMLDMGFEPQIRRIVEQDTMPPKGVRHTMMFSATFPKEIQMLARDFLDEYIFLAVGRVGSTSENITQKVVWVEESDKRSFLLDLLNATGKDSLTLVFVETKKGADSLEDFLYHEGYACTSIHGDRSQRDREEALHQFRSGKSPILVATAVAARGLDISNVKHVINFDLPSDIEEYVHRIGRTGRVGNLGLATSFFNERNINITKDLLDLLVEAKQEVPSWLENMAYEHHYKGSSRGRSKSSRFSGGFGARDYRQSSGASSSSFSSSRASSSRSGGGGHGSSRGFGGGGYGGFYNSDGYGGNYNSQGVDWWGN

SMILES | inhibition [1] [%] | remaining at 1 h, 50 µM [2] [%] | Papp [3] [×10⁻⁶ cm/s] | EC50 [5] [µM] | CC50 at 72 h [7] [µM] | also measured
CCCCc1cn(-c2cccc(S(=O)(=O)Nc3ccccc3O)c2)nn1 | 83 | 95.6 | 0.1 | 2.3 | > 200 | ID50 [4]: 20 µM; ID50 [6]: 2.2 µM; ID50 [8]: 0.3 µM
CCCCc1cn(-c2cccc(S(=O)(=O)Nc3ccc(OC)cc3)c2)nn1 | 80 | – | – | – | – | –
CCCCc1cn(-c2cccc(S(=O)(=O)Nc3ccccc3)c2)nn1 | 31 | – | – | – | – | –
CCc1cn(-c2cccc(S(=O)(=O)Nc3ccccc3C(F)(F)F)c2)nn1 | 71 | – | – | – | – | –
CCOCc1cn(-c2cccc(S(=O)(=O)Nc3cccc4cnccc34)c2)nn1 | 98 | 96 | 0.44 | 13 | > 200 | –
O=[N+]([O-])c1cccc(S(=O)(=O)Nc2ccccc2O)c1 | 98 | 98.3 | < 0.1 | 120 | 175 | IC50 [9]: > 200 µM
CCCCc1cn(-c2cccc(S(=O)(=O)Nc3ccccc3F)c2)nn1 | 24 | – | – | > 200 | > 200 | –
CC(C)CCc1cn(-c2cccc(S(=O)(=O)Nc3ccccc3C(F)(F)F)c2)nn1 | 96 | – | – | – | – | –
C[C@@]1(O)[C@H](O)[C@@H](CO)O[C@H]1n1ccc2c(N)ncnc21 [BETA-2'-C-METHYL-7-DEAZA-ADENOSINE] | – | – | – | – | – | EC50 [10]: 4.5 µM
O=S(=O)(Nc1ccccc1C(F)(F)F)c1cccc(-n2cc(-c3ccccc3)nn2)c1 | 41 | – | – | – | – | –
CCCCc1cn(-c2cccc(S(=O)(=O)Nc3cccc4cnccc34)c2)nn1 | 99 | 98 | 0.68 | 55 | > 200 | IC50 [9]: > 200 µM
CCCCc1cn(-c2ccc(S(=O)(=O)Nc3ccccc3O)cc2)nn1 | 57 | – | – | – | – | –

Reference: ChEMBL document CHEMBL4480403, “DDX3X Helicase Inhibitors as a New Strategy To Fight the West Nile Virus Infection” (J Med Chem, 2019)
